Rows were chosen to be rich in hits. Some 1.7% of all compounds tested hit in one or more screens of this group.
SR-BI DiI inh = inhibitors of mouse SR-BI mediated HDL lipid uptake; Q61009; ldlA[mSR-BI] CHO cells, DiI-HDL uptake fluorescence, 3 h; inhibition, % at 12.5 µM; AID 488896; 320,000 tested, 0.96% active;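 active = mean replicate inhibition of at least 70% and a set share of replicates each scoring 70 or more; inconclusive = meets just one of the two criteria; inactive = fails both criteria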;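 also: 0% = median of neutral control wells and 100% = median of positive control wells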
Target sequence (Q61009 whole entry, looked up): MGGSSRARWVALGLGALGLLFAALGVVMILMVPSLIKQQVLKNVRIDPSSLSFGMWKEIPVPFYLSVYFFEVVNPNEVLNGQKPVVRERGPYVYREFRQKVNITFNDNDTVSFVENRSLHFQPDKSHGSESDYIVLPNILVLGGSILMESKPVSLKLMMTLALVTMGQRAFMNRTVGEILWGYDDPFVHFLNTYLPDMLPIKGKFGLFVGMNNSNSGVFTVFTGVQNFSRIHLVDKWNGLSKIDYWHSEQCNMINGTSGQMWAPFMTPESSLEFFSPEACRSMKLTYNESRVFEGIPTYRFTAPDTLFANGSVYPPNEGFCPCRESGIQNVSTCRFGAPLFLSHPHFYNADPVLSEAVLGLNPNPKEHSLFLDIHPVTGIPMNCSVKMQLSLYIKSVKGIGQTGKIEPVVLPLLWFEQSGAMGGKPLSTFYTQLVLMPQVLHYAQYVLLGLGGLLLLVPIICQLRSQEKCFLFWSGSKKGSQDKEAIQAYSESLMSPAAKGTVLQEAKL
Statin myotox sup = protects C2C12 myotubes from simvastatin toxicity; rescue of ATP level, % at 7.49 µM; AID 602340; ATP luminescence, 48 h; scaled: DMSO 0, geranylgeraniol control 100; 330,000 tested, 0.78% active;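 active = mean ATP rescue above about 67%, or every replicate alone reaching that limit, limit read from the data, passing the limit was not always enough; inconclusive = no clear call, values can overlap the other calls; inactive = mean under the limit and some replicate under it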;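 also: myotubes were challenged with 10 µM simvastatin during compound exposure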
SR-BI DiI-HDL act = activators of SR-BI mediated HDL lipid uptake; activation, % at 12.5 µM; CHO ldlA[mSR-BI] cells, DiI-HDL uptake fluorescence, 3 h; 100 = double the neutral-control signal; AID 504775; 320,000 tested, 0.096% active;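 active = mean replicate activation of at least 60% and every replicate at or above 60%; inconclusive = mean or all-replicate condition met, but not both; inactive = mean below 60% and not all replicates reaching 60%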;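 also: 0% = median plate neutral-control signal and 100% = twice that signal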
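Material – SR-BI-overexpressing, LDLR-lacking CHO cells · Medium – BSA-supplemented, HEPES-buffered Ham's F12, pH 7.4 · Doses – single concentration · Times – compound with DiI-HDL co-incubation, 3 h at 37 °C · Measured by – bottom-read fluorescence, 550/595 nm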
Vif inh = inhibitors of HIV Vif | 340,000 tested, 0.35% active | inhibition, % at 7.49 µM | AID 602346 | HEK293T cells, Vif self-association by quenched fluorescence, imaging, 24 h; in the data active = inhibition above about 50%, passing the limit was not always enough; inconclusive = no clear call, values can overlap the other calls; inactive = below about 31%
DiI quencher = quenches DiI-HDL fluorescence, an SR-BI assay artifact | shares compounds with SR-BI DiI inh | cell-free DiI-HDL fluorescence quenching, 30 min | AC50, µM (series often up to 35 µM), without a hit: at the top dose activity change, negative = quenching | 470 tested, 20% active | AID 540326;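 active = quenching, a falling signal, with AC50 below a set limit tied to the top valid dose, actives reach about 32 µM in these data; inconclusive = no clear call, values can overlap the other calls; inactive = rising signal, and the rest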
An asterisk follows results filed as active; ? = inconclusive; / = no result given.

SMILES	SR-BI DiI inh	Statin myotox sup	SR-BI DiI-HDL act	Vif inh	DiI quencher
C[C@@H](NC(=O)C[C@@H]1C[C@@H]2c3cc(NC(=O)C4CCC4)ccc3O[C@@H]2[C@H](CO)O1)c1ccccc1	/	-1	/	/	/
CCc1sc(N2C(=O)C3C4CCC(C4=C(C)C)C3C2=O)nc1-c1ccccc1 (configuration not stated)	84*	-1	-84	-15	2%
COc1ccc(C2/C=C\CN(S(=O)(=O)c3ccc(C)cc3)CC(=O)N2Cc2cccc(F)c2)cc1 (configuration not stated)	80*	5	-80	-3	0%
Cc1cc(C(=O)C(C)OC(=O)C2=NNC(=O)CC2)c(C)n1-c1ccc(OC(F)F)cc1 (configuration not stated)	82*	/	-82	-9	-2%
Cc1ccccc1NC(=O)CCc1c(C)nn(-c2ccc(N3CCOCC3)nn2)c1C	62	-9	-62	-4	/
C[C@@H]1CN([C@H](C)CO)C(=O)c2cc(N(C)C)ccc2O[C@H]1CN(C)S(=O)(=O)c1cccs1	/	4	/	/	/
CCOC(=O)C1CCN(C(=O)Cn2cnc3sc(C)c(S(=O)(=O)N4CCC(C)CC4)c3c2=O)CC1	?	10	-71	-9	1%
CO[C@@H]1CN(C)C(=O)c2ccc(NC(C)=O)cc2OC[C@@H](C)N(C(=O)Cc2ccccn2)C[C@H]1C	/	10	/	/	/
Cn1c(C(=O)N2CCCC(C(=O)NCc3cccs3)C2)cc2sccc21 (configuration not stated)	41	5	-41	5	/
O=C(NCc1ccccc1Cl)C1CCN(C(=O)c2sccc2-n2cccc2)CC1	?	8	-73	5	-1%
Cc1ccc2nc3c(c(C(=O)OCC(=O)N(C)C4CCS(=O)(=O)C4)c2c1)CCCC3 (configuration not stated)	74*	/	-74	-5	-1%
C=CCn1c(CCCNC(=O)C(C)(C)C)nc2ccccc21	-13	20	13	/	/
COc1cc(-c2ccc3sc(-c4ccsc4)c(C#CCO)c3c2)cc(OC)c1OC	69	-4	-69	-11	/
CO[C@@H]1CN(C)C(=O)c2ccc(NC(C)=O)cc2OC[C@H](C)N(Cc2cc(F)ccc2F)C[C@@H]1C	/	-7	/	/	/
CCOc1cc(N2CCOCC2)c(OCC)cc1NC(=O)c1cc(-c2ccco2)nc2ccccc12	79*	-73	-79	/	24µM*
CCCC#Cc1ccc([C@H]2[C@@H](CO)N(S(=O)(=O)c3cccc(F)c3)[C@H]2C#N)cc1	/	-29	/	/	/
COc1ccc(CCNC(=O)CCC(=O)N2CC(C)Oc3ccc(Cl)cc32)cc1OC (configuration not stated)	?	34	-71	/	-2%
Cc1cccc2c1nc(-c1ccccc1)n1nnnc21	7	-3	-7	1	/
COc1ccc(OC)c(-c2nnc(SCC(=O)N3CCCc4ccccc43)o2)c1	/	14	/	-10	/
CC[C@]12c3[nH]c4cc(-c5ccco5)ccc4c3CCN1C(=O)[C@@H](CC(=O)NCc1ccc(OC)c(OC)c1)C[C@@H]2C(=O)N1CCN(C(=O)c2ccco2)CC1	75*	5	-75	/	-13%
CC1CCCCC1NC(=O)C1CCN(C(=O)c2sccc2-n2cccc2)CC1 (configuration not stated)	44	16	-44	-3	-2%
CCOc1ccc(-c2c(C(=O)N/N=C/c3ccc(Cl)cc3)nnn2-c2nonc2N)cc1	55	4	-55	2	/
Cn1nc(-c2ccc(Cl)cc2)c2cc(C(=O)NCCCN3CCOCC3)sc21	72*	7	-72	-12	1%
O=C(NC1CCCCC1)C(c1ccc2ncccc2c1)N(Cc1ccco1)C(=O)c1ccc2c(c1)OCCO2 (configuration not stated)	-14	-146	14	-3	-2%
O=C(CSc1nnc2scc(-c3ccccc3)n12)c1ccc2c(c1)OCCO2	6	5	-6	-3	/
CO[C@H]1CN(C)C(=O)c2cc(NS(C)(=O)=O)ccc2OC[C@H](C)N(C(=O)C2CCCCC2)C[C@H]1C	/	1	/	/	/
Cn1c(C(=O)N2CCC(C(=O)N3CCN(Cc4ccc5c(c4)OCO5)CC3)CC2)cc2sccc21	72*	-8	-72	-4	-3%
COc1ccccc1CN1[C@H](CO)[C@@H]2c3ccccc3N(C(=O)C3CCC3)C[C@@H]21	/	10	/	/	/

From PubChem
